Screens from PubChem.
MC4R antagonist = blocks human MC4R cAMP signaling. P32245. MC4R-expressing cells, MTII-stimulated cAMP, LANCE TR-FRET. inhibition, % at 6.5 µM. 0.48% of 360,000 active. AID 540295;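 active = inhibition above its plate's cutoff, the mean of tested wells on that plate plus 3 SD, cut at about 29% in these data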;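 also: 0% = Melanotan II alone and 100% = Melanotan II plus saturating MCL0020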
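Material: human MC4R-expressing U2OS cells. Probe or stimulus: Melanotan II challenge. Dosing: 6.5 µM single dose. Times: 30-min compound, 1-h challenge, 1-h detection, room temperature. Technique: TR-FRET with Eu-cAMP and labeled anti-cAMP, 671 nm. Replication: singlicate.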
AHR act = human AHR activation; P35869; AHR-responsive luciferase reporter cells, luminescence; activation, % at 5 µM; 2.5% of 320,000 active; AID 2796; in the data active = activation above about 47%;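 also: 0% = vehicle wells and 100% = reference agonist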
Target sequence (P35869 whole entry, looked up): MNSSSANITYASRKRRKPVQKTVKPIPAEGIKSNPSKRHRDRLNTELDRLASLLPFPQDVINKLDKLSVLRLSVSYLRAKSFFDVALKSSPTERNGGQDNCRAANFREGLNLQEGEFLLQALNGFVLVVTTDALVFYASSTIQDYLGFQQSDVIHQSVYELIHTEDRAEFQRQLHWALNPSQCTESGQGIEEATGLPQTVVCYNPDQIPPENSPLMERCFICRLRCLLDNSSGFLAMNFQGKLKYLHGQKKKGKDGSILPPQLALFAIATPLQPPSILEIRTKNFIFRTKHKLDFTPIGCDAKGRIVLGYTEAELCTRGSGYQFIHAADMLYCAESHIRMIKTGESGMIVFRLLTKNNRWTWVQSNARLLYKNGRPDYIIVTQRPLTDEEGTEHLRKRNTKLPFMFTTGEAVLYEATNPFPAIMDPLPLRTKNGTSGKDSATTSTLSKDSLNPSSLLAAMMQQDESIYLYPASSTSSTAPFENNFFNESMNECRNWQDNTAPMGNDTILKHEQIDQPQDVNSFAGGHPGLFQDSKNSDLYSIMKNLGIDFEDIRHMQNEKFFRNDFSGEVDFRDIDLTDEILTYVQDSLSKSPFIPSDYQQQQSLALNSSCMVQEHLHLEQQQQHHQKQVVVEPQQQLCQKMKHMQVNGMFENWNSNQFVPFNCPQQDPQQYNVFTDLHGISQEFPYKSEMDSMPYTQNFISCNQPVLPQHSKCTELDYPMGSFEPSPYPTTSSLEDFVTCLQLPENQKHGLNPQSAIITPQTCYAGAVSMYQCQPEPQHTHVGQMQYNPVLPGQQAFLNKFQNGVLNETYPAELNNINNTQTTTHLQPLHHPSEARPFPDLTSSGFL
HTR2A ag = mouse HTR2A agonism via beta-arrestin recruitment | CHO-K1 mHTR2A beta-arrestin complementation, luminescence; percent of 30 µM serotonin response | activation, % at 7.6 µM | 0.66% of 360,000 active | AID 624169;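 active = activation above a run cutoff, the mean activation of all tested compounds plus 3 SD, cut at about 14% in these data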;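 also: 0% = plate median of compound wells and 100% = 30 µM serotonin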
FXN GAA850 act = frataxin GAA850 promoter activation; activation, % at 6 µM; 0.56% of 360,000 active; HEK293 lucGAA850 FXN promoter luciferase reporter, 24 h; percent of 10 µM SAHA response;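 active = activation above the average of all compounds screened plus 3 SD, cutoff fixed separately per campaign, cut at about 7.5% in these data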;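 also: 0% = DMSO wells and 100% = 10 µM SAHA wells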
MC4R ag barr = human MC4R agonism via beta-arrestin. AID 540308. U2OS MC4R beta-arrestin complementation, luminescence; percent of melanotan II response, DMSO zero. activation, % at 8.9 µM. 0.98% of 360,000 active. P32245;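 active = activation above a per-plate cutoff, the mean activation of sample wells on that plate plus 3 SD, cut at about 8% in these data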
GAA30 counter = activates GAA30 frataxin promoter, counter-screen for GAA850 activators; shares compounds with FXN GAA850 act; HEK293 lucGAA30 FXN promoter luciferase, 24 h; DMSO = 0%, 5 µM ipriflavone = 100%; activation, % at 6 µM; 66% of 1,900 active; AID 588350;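 active = mean activation above the mean of solvent-only control wells plus 3 SD, cut at about 22% in these data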;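 also: counterscreen of GAA850 promoter hits where activity marks nonselective or luminescence artifacts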
FXN GAA850 conf = GAA850 FXN promoter activation confirmation; shares compounds with FXN GAA850 act; HEK293 lucGAA850 FXN promoter luciferase reporter, 24 h; 100% = activation by SAHA; activation, % at 6 µM; 86% of 1,900 active; AID 588351;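 active = mean activation above a set limit taken from the primary screen, cut at about 8% in these data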;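 also: 0% = DMSO wells and 100% = 10 µM SAHA wells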
An asterisk follows results filed as active; / = no result given. Sampled rows, rich in hits. Any-hit rate of the full collection: about 4.7%.

SMILES	MC4R antagonist	AHR act	HTR2A ag	FXN GAA850 act	MC4R ag barr	GAA30 counter	FXN GAA850 conf
Nc1ccc(-c2ccccc2)cc1	-3	/	6	1	0	/	/
O=C1NC(=O)N(Cc2ccccc2)C(=O)/C1=C\C=C\c1ccco1	23	-3	3	13*	1	8	31*
N#Cc1cn(C2OC(CO)C(O)C2O)c2ncnc(N)c12 (stereo not given)	7	/	-5	14*	1	48*	-4
O=c1c2ccccc2nc(/C=C/c2ccccc2F)n1-c1ccccc1O	10	22	-7	0	3	/	/
O=[N+]([O-])c1ccc(Cl)c([N+](=O)[O-])c1	27	-4	-1	8.0*	1	38*	78*
C=CCn1c(O)c(/C(C)=N/N2CCCCC2)c(=O)[nH]c1=O	5	-2	1	2	-2	/	/
O=C1NC(=O)N(c2ccccc2)C(=O)/C1=C/C=C/c1ccco1	10	1	-2	6	-1	/	/
CN(C)C1C(=O)C(C(N)=O)=C(O)C2(O)C(=O)C3=C(O)c4c(O)cccc4C(C)(O)C3C(O)C12 (stereo not given)	-2	-3	3	16*	0	33*	11*
COc1ccc(NC2Oc3cc4c(cc3C(c3cc(OC)c(OC)c(OC)c3)C2C)OCO4)cc1 (stereo not given)	-39	/	6	-2	-1	/	/
O=[N+]([O-])c1nccn1CC(O)CN1CC1 (stereo not given)	/	/	-2	/	/	/	/
Cc1ccc(-c2cc(-c3ccc(C)cc3)[n+](-c3ccc(C(=O)O)cc3)c(-c3ccc(C)cc3)c2)cc1	0	2	5	1	-1	/	/
COc1ccc(CNCCc2c[nH]c3ccccc23)c(OC)c1OC	1	2	9	8.1*	-1	13	8.7*
O=C1NC(=O)N(Cc2ccco2)C(=O)/C1=C/C=C/c1ccco1	3	0	2	10*	0	-4	26*
O=C1C=C2C=C[C@@H]3CC2(O1)[C@H]1CCCCN31	6	-2	-1	8.1*	0	36*	14*
CC1COC2N=C(N[N+](=O)[O-])NC2O1 (stereo not given)	0	0	-2	0	-2	/	/
Brc1ccc(Oc2cc(Br)c(Br)cc2Br)c(Br)c1	5	-1	7	0	-1	/	/
O=[N+]([O-])c1ccc(N2CCCC2)c2ncccc12	-8	3	1	2	1	/	/
CCCC/C(C)=C/[C@@H](NP(=O)(c1ccccc1)c1ccccc1)c1ccccc1	2	3	2	9.2*	0	13	5
CN1CCN(c2ccc3c(c2)S(=O)(=O)c2ccccc2C3=O)CC1	-3	43	-6	8.8*	-1	97*	35*
Cc1ccc(N2C(=O)NC(=O)/C(=C\C=C\c3ccco3)C2=O)cc1	9	3	0	8.0*	-1	11	20*
CC(CC(C)(C)N1CC1)=NNC(=O)Nc1cccc2ccccc12	2	/	6	0	0	/	/
C/C(=N\N1CCCCC1c1cccnc1)c1c(O)n(C2CCCCC2)c(=S)[nH]c1=O (stereo not given)	-2	6	5	8.2*	-1	15	17*
COc1cccc(CNCCc2c[nH]c3ccccc23)c1OC	15	3	0	-2	0	/	/
